ChEMBL document CHEMBL4219214, “Callyspongiamides A and B, sterol O-acyltransferase inhibitors, from the Indonesian marine sponge Callyspongia sp” (Bioorg Med Chem Lett, 2018)

Assays:
[1] = tested on: CHO; test: Effect on cell morphology in CHO cells expressing African green monkey SOAT1 up to 21 to 23 uM; type: ADME, cell-based, Cricetulus griseus; settings: chinese hamster
[2] = target: T1, Sterol O-acyltransferase 1 (Chlorocebus aethiops, UniProt O77760); test: Inhibition of African green monkey SOAT1 expressed in CHO cells assessed as decrease in [14C]CE synthesis from [14C]oleic acid after 6 hrs; type: cell-based
T1 sequence (O77760 whole entry): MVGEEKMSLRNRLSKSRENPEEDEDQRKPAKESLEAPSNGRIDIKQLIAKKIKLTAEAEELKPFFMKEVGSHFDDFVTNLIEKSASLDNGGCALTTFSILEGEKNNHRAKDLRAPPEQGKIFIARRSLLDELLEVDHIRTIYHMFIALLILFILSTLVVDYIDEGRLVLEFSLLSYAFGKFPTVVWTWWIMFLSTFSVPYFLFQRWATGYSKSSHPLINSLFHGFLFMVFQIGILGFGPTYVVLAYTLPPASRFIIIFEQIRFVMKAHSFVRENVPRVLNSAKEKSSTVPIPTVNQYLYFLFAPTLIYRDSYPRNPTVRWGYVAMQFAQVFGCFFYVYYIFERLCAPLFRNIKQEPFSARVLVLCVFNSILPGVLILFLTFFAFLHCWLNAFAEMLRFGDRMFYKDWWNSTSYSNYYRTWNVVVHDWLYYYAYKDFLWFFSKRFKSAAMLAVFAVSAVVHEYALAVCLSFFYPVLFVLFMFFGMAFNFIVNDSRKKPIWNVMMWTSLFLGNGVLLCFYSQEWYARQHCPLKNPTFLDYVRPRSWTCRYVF

[3] = target: T2, Sterol O-acyltransferase 2 (Chlorocebus aethiops, UniProt O77759); test: Inhibition of African green monkey SOAT2 isolated from CHO cell microsomes assessed as decrease in [14C]CE synthesis from [1-14C]oleoyl-CoA after 5 mins
T2 sequence (O77759 whole entry): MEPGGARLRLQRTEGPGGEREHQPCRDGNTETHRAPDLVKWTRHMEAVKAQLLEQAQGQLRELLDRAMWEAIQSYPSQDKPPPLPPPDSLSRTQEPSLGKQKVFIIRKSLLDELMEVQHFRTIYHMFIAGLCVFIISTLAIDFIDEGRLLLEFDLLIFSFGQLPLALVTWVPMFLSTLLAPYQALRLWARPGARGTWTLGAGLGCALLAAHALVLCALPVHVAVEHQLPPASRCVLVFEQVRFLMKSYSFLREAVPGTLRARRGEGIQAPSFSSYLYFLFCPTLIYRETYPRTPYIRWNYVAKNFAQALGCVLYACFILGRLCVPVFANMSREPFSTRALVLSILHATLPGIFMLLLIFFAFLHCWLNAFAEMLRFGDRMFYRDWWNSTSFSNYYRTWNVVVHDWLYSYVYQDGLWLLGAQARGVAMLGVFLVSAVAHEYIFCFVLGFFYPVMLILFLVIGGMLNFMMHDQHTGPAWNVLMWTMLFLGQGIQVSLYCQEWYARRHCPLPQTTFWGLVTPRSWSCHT

[4] = tested on: CHO; test: Effect on phospholipid synthesis in CHO cells expressing African green monkey SOAT1 up to 21 to 23 uM; type: ADME, cell-based, Cricetulus griseus; settings: chinese hamster
In short: (§1)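 SOAT1- or SOAT2-expressing CHO cells were grown in Ham's F-12 with MEM vitamins, geneticin (300 μg/mL) and 10% heat-inactivated FBS at 37 °C, 5% CO2. Cells were seeded at 1.25 × 10⁵/well, recovered overnight, and used at ≥80% confluence. Compound stocks in CH3OH (0–1 mg/mL) were added with [14C]oleic acid (1 nmol) for 6 h. Lipids were Bligh–Dyer extracted, and [14C]PL was resolved by TLC and imaged.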

[5] = target: T1, Sterol O-acyltransferase 1; test: Inhibition of African green monkey SOAT1 isolated from CHO cell microsomes assessed as decrease in [14C]CE synthesis from [1-14C]oleoyl-CoA after 5 mins
[6] = species: Chlorocebus aethiops; test: Selectivity index, ratio of IC50 for African green monkey SOAT1 isolated from CHO cell microsomes to IC50 for African green monkey SOAT2 isolated from CHO cell microsomes
In short: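 Microsomes were made by homogenizing SOAT1- or SOAT2-CHO cells in sucrose/KCl/KH2PO4/EDTA buffer (pH 7.2) and pelleting at 100,000 × g, 1 h, 4 °C. They were incubated with fatty-acid-free BSA and compound in methanol, and the reaction was started with [1-14C]oleoyl-CoA for 5 min at 37 °C. It was stopped with CHCl3:MeOH 2:1, and [14C]CE was measured by TLC radioimaging. Values are mean ± SD, n = 3. SI = log(IC50 SOAT1/IC50 SOAT2).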

[7] = target: T2, Sterol O-acyltransferase 2; test: Inhibition of African green monkey SOAT2 expressed in CHO cells assessed as decrease in [14C]CE synthesis from [14C]oleic acid after 6 hrs; type: cell-based
[8] = tested on: CHO; test: Effect on cell morphology in CHO cells expressing African green monkey SOAT2 up to 21 to 23 uM; type: ADME, cell-based, Cricetulus griseus; settings: chinese hamster
[9] = tested on: CHO; test: Effect on phospholipid synthesis in CHO cells expressing African green monkey SOAT2 up to 21 to 23 uM; type: ADME, cell-based, Cricetulus griseus; settings: chinese hamster; in short: as §1
[10] = species: Chlorocebus aethiops; test: Selectivity index, ratio of IC50 for African green monkey SOAT1 expressed in CHO cells to IC50 for African green monkey SOAT2 expressed in CHO cells; type: cell-based
In short: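 Monolayers of SOAT1- or SOAT2-CHO cells (≥80% confluent, overnight recovery) got CH3OH compound stocks (0–1 mg/mL) plus [14C]oleic acid (1 nmol, 1.85 kBq) for 6 h at 37 °C. Cells were SDS-lysed and Bligh–Dyer extracted, and [14C]CE was quantified by TLC radioimaging as percent of control. IC50s came from triplicate experiments, mean ± SD. SI = log(IC50 SOAT1/IC50 SOAT2).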

SMILES	Activity [1]	IC50 [2] [nM]	IC50 [3] [nM]	Activity [4]	IC50 [5] [nM]	-log(RatioIC50) [6]	IC50 [7] [nM]	Activity [8]	Activity [9]	log(RatioIC50) [10]	-log(RatioIC50) [10]
C[C@@H](C[C@H]1C(=O)N(C)[C@@H](C[C@H](C)C(Cl)(Cl)Cl)C(=O)N1C)C(Cl)(Cl)Cl	Non-Toxic	5200	5300	Non-Toxic	2100	0.4	4200	Non-Toxic	Non-Toxic	0.092	
CCC(=O)[C@H](C[C@H](C)C(Cl)(Cl)Cl)NC(=O)/C=C/[C@H](C)C(Cl)(Cl)Cl	Non-Toxic	1200	3200	Non-Toxic	1000	0.51	2400	Non-Toxic	Non-Toxic		0.3
CCC(=O)[C@H](C[C@H](C)C(Cl)(Cl)Cl)NC(=O)[C@H](C[C@H](C)C(Cl)(Cl)Cl)N(C)C	Non-Toxic	780	860	Non-Toxic	230	0.57	2800	Non-Toxic	Non-Toxic		0.56
